Assay results: ChEMBL document CHEMBL1135562, “Cyclic acid anhydrides as a new class of potent, selective and non-peptidic inhibitors of geranylgeranyl transferase” (Bioorg Med Chem Lett, 2002)

Experiments:
[1] = molecular target: T1, Protein farnesyltransferase (Homo sapiens, UniProt P49354+P49356); assay: In vitro inhibition of farnesyl-protein transferase; format: protein-complex assay
Method in brief: (§1)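 Recombinant human FPTase; substrate recombinant human wild-type H-Ras with [1-(n)-3H]farnesylpyrophosphate (555 GBq/mmol). Enzyme activity is the [3H]farnesyl transferred to Ras, measured by filter binding. IC50 is the concentration giving 50% inhibition of specific activity, fitted by non-linear regression to a dose–response curve.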

[2] = molecular target: T2, Geranylgeranyl transferase type I (Homo sapiens, UniProt P49354+P53609); assay: In vitro inhibition of geranylgeranyl-protein transferase type-I; format: protein-complex assay
Method in brief: (§2)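 Recombinant human GGPTase-I; substrate recombinant human H-Ras CVLL with [1-(n)-3H]geranylgeranylpyrophosphate (615 GBq/mmol). Activity is the [3H]geranylgeranyl transferred to Ras, measured by filter binding. IC50 is the concentration inhibiting specific activity by 50%, derived by non-linear regression fit to a dose–response curve.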

[3] = molecular target: T1, Protein farnesyltransferase; assay: In vitro inhibition of Farnesyltransferase; format: protein-complex assay; method in brief: as §1
[4] = molecular target: T2, Geranylgeranyl transferase type I; assay: In vitro inhibition of Geranylgeranyl transferase type I; format: protein-complex assay; method in brief: as §2
[5] = molecular target: T3, Protein farnesyl/geranylgeranyl transferase (Homo sapiens) (UniProt P49354+P49356+P53609); assay: Ratio of human Farnesyltransferase to human Geranylgeranyl transferase type I activity as IC50; 166:252; format: protein-complex assay
[6] = In vitro inhibition of geranylgeranyl-protein transferase type-II; set-up: species or system Homo sapiens
[7] = molecular target: T3, Protein farnesyl/geranylgeranyl transferase (Homo sapiens); assay: Ratio of human Farnesyltransferase to human Geranylgeranyl transferase type I activity as IC50; 900:500; format: protein-complex assay

| IC50 [1] | IC50 [2] | Structure (SMILES) | also measured |
| --- | --- | --- | --- |
| 402 µM | > 1000 µM | CCCCCCCCC/C=C/CC(CC(=O)O)C(=O)O (configuration not stated) | – |
| – | – | CC(C)=CCC/C(C)=C/CCC1=CCC2C(=O)OC(=O)C2C1 (configuration not stated) [listing 1 of 2 here] | IC50 [3]: 9 µM; IC50 [4]: 503 µM |
| > 1000 µM | 20.8 µM | CC(C)CCCC(C)CCCC(C)CCCC1=CCC2C(=O)OC(=O)C2C1 (configuration not stated) | – |
| 190 µM | 136 µM | CC(C)=CCC/C(C)=C/CCC1=CCC2C(=O)OC(=O)C2C1 (configuration not stated) [listing 2 of 2 here] | – |
| 854 µM | 229 µM | CCCCCCCCCCCC(=O)OC(=O)CCCCCCCCCCC [DODECANOIC ANHYDRIDE] | – |
| > 1000 µM | 900 µM | CC(C)=CCCC1=CCC(C(=O)O)C(C(=O)O)C1 (configuration not stated) | – |
| – | – | CCCCCCCCCCCCC(C(=O)O)C(C(=O)O)C(=O)O (configuration not stated) | Ratio [5]: 0.66 |
| > 1000 µM | 420 µM | CC(C)=CCC/C(C)=C/C=C1\CCC(C(=O)O)C(C(=O)O)C1 (configuration not stated) | – |
| 449 µM | 40.2 µM | CC(C)=CCCC1=CCC2C(=O)OC(=O)C2C1 (configuration not stated) | – |
| > 1000 µM | > 1000 µM | CC(C)CCCC(C)CCCC(C)CCCC1=CCC(C(=O)O)C(C(=O)O)C1 (configuration not stated) | – |
| – | > 1000 µM | COC(=O)C1CC=C(CCCC(C)CCCC(C)CCCC(C)C)CC1C(=O)OC (configuration not stated) | – |
| > 1000 µM | 401 µM | CCCCCCCCC/C=C/CC1CC(=O)OC1=O (configuration not stated) | – |
| – | 92 µM | CCCCCCCCCCCCCC/C(C(=O)O)=C(\C)C(=O)O [CHAETOMELLIC ACID A] | IC50 [6]: 34 µM |
| – | – | COC(=O)C1CC=C(CCC=C(C)C)CC1C(=O)OC (configuration not stated) | Ratio [7]: 1.8 |

| Structure (SMILES) | IC50 [1] | IC50 [2] | also measured |
| --- | --- | --- | --- |
| C=C1CC(=O)OC1=O [ITACONIC ANHYDRIDE] | > 1000 µM | > 1000 µM | – |
